Results as given in ChEMBL document CHEMBL1145984 (J Med Chem, 2003).

Biological target: T1, Aminopeptidase N (Sus scrofa, UniProt P15145)
T1 sequence (P15145 whole entry): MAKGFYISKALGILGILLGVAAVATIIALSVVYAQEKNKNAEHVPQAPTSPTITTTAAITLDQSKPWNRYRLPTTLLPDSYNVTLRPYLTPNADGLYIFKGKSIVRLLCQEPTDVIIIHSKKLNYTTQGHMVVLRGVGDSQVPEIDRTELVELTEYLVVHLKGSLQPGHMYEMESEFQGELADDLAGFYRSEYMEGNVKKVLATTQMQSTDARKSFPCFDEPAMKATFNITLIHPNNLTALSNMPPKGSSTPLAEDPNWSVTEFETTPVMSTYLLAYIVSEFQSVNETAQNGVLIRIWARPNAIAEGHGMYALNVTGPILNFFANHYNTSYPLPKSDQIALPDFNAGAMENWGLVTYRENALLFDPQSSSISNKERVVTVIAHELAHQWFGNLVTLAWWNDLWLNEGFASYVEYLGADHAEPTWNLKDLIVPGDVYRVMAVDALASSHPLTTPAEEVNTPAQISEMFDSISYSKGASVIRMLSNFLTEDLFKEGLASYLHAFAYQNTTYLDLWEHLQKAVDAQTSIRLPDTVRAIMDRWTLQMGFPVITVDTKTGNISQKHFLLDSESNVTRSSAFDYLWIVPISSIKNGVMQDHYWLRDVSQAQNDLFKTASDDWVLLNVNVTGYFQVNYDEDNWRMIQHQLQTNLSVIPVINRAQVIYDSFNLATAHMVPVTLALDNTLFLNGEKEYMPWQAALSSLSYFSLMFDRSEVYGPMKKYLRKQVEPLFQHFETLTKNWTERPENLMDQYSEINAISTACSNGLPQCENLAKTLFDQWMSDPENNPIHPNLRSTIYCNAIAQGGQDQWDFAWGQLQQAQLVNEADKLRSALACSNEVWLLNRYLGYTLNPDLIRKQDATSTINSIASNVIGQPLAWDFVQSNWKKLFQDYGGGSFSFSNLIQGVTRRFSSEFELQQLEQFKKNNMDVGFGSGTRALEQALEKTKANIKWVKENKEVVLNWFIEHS
Assay: Binding affinity towards aminopeptidase N (APN) from pig kidney
Method in brief: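 Porcine kidney APN (lyophilized, diluted in 50 mM potassium phosphate pH 7.2; 4 µg/mL final), inhibitor preincubated 60 min at room temperature, inhibitor solutions adjusted to pH 7.5. L-leucine p-nitroanilide 0.05–0.6 mM final starts reaction; A405 followed 10 min at 25 °C. Ki from Lineweaver-Burk plots of initial linear velocities, 3–4 inhibitor concentrations, each measured twice.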

Compound	Ki
CC(C)CC(CP(=O)(O)C(N)CCc1ccccc1)C(=O)O (stereo unspecified)	1010 nM
NC(CCc1ccccc1)P(=O)(O)CC(Cc1ccccc1)C(=O)O (stereo unspecified)	276 nM
CC(C)CC(N)P(=O)(O)CCC(=O)O (stereo unspecified)	1410 nM
NC(CCc1ccccc1)P(=O)(O)CC(Cc1ccc(O)cc1)C(=O)O (stereo unspecified)	36 nM
CC(C)CC(N)P(=O)(O)O (stereo unspecified)	55000 nM
CC(C)CC(CP(=O)(O)C(N)CC(C)C)C(=O)O (stereo in doubt; 27)	1020 nM
